From PubChem BioAssay
The list is not random: actives were taken first. Their share in the collection is about 5.8%.
GASC1 inh – inhibitors of GASC-1 (KDM4C) histone demethylase, primary screen, biochemical, single concentration HTS. Lysine-specific demethylase 4C (Homo sapiens), Q9H3R0. GST-KDM4C 2-372, H3K9me3 peptide, LANCE TR-FRET. inhibition, % at 12.5 µM. hit rate 0.15% among 96,000. AID 720574, 2013;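 active = mean replicate inhibition above about 25%, with at least 55% of replicates also reaching it, limit read from the data, passing the limit was not always enough; inconclusive = only one of those two conditions met; inactive = neither condition met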
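Material: N-terminal GST-fused human GASC-1 (KDM4C) fragment, residues 2-372. Input: 10 nM enzyme. Incubation: enzyme reaction 30 min, then detection 60 min, both room temperature. Doses: one test concentration per compound. Read-out basis: inhibition from TR-FRET ratio decrease. Detection: LANCE TR-FRET, excitation 340 nm, emissions 618 and 671 nm.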
T cruzi growth-1 – T. cruzi intracellular proliferation inhibitors, primary screen, cell-based, beta-gal Tulahuen parasites, NIH3T3 host, luminescence. hit rate 5.9% among 77,000. T. cruzi beta-gal in NIH3T3, GalScreen luminescence, 90 h. inhibition, % at 8.34 µM;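 active = mean inhibition above about 93%, with at least 55% of replicates each passing it, limit read from the data, passing the limit was not always enough; inconclusive = only one of those two conditions holds; inactive = neither condition holds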
IDH1 mut inh – inhibitors of IDH1 R132H reductase, primary screen, biochemical, plate reader, single point; Isocitrate dehydrogenase [NADP] cytoplasmic (Homo sapiens), O75874; diaphorase/resazurin fluorescence, 60 min; inhibition, % at 10 µM; hit rate 0.18% among 70,000; in the data active = inhibition above about 34%; inconclusive = no clear call, values can overlap the other calls; inactive = below about 11%;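 also: 0% = DMSO and 100% = no enzyme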
Target sequence (O75874 whole entry R132H): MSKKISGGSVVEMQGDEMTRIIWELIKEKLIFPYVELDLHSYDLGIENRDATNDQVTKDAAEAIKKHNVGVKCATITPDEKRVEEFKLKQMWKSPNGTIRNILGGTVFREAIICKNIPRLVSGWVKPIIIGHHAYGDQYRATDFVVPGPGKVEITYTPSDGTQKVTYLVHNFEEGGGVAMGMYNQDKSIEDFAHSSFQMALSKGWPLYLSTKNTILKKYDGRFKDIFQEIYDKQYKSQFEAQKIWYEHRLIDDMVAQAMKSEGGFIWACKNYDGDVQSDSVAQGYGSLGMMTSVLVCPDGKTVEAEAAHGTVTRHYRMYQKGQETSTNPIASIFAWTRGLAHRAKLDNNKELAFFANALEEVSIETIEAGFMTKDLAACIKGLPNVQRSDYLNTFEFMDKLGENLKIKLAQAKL
Pf Dd2 inh – P. falciparum Dd2 growth inhibitors, primary screen, SYBR Green fluorescence, single dose replicates; hit rate 2.3% among 94,000; activity change, % at 10 µM; 72 h; active compounds read low; in the data active = activity change below about -80%; inconclusive = no clear call, values can overlap the other calls
T cruzi growth-2 – T. cruzi intracellular proliferation inhibitors, confirmation, cell-based, NIH3T3 host, beta-gal parasite, luminescence, cherry-pick. AID 651739, 2012. T. cruzi beta-gal in NIH3T3, GalScreen luminescence, 90 h. shares compounds with T cruzi growth-1. inhibition, % at 8.35 µM. hit rate 72% among 5,600;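 active = mean replicate inhibition above about 95% and at least 55% of replicates individually reaching it, limit read from the data; inconclusive = only one of the two criteria is met; inactive = neither criterion is met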
T cruzi growth-3 – inhibitors of intracellular T. cruzi replication, confirmation, NIH3T3 host cells, beta-gal parasites, cherry-pick, set 2 | hit rate 21% among 5,600 | shares compounds with T cruzi growth-1 | inhibition, % at 2.09 µM | T. cruzi beta-gal in NIH3T3, GalScreen luminescence, 90 h;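 active = mean inhibition above about 95%, with at least 55% of replicates also reaching it, limit read from the data; inconclusive = meets just one of the two conditions; inactive = meets neither condition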;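 also: plate controls were neutral control median for no effect and positive control median for full effect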
NIH3T3 tox – cytotoxicity in mouse NIH/3T3 fibroblasts, confirmation, cytotoxicity control for T. cruzi proliferation inhibitor project, cell-based, cherry-pick, single point | shares compounds with T cruzi growth-1 | NIH/3T3 viability, CellTiter-Glo ATP luminescence, 90 h | cytotoxicity (signal decrease), % at 8.35 µM | hit rate 14% among 5,600;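 active = mean signal decrease across replicates above about 35% based on untreated-well scatter, with enough replicates individually passing, limit read from the data; inconclusive = no rule stated though some were filed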;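 also: 0% = median of neutral control wells and 100% = median of positive control wells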
3T3 cytotox 2 – NIH/3T3 fibroblast cytotoxicity, confirmation, cytotoxicity control, cell-based, cherry-pick, single point, set 2; NIH/3T3 viability, CellTiter-Glo ATP luminescence, 90 h; shares compounds with T cruzi growth-1; inhibition, % at 24.9 µM; hit rate 56% among 5,600;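 active = mean loss of cell viability signal at or above a set limit, and enough replicates individually reaching it; inconclusive = meets only the mean limit or only the replicate share; inactive = meets neither condition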;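 also: 0% = median of neutral control wells and 100% = median of positive control wells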
Starred values were filed as active, the others as inactive; ? = inconclusive; · = not tested or not shown.

SMILES	GASC1 inh	T cruzi growth-1	IDH1 mut inh	Pf Dd2 inh	T cruzi growth-2	T cruzi growth-3	NIH3T3 tox	3T3 cytotox 2
Cn1c(SCC(=O)c2ccc([N+](=O)[O-])cc2)nnc1-c1cccs1	·	·	0	·	·	·	·	·
O=C(c1cccc(F)c1)N1CCCCN2[C@H](CO)[C@H](c3ccc(-c4ccccc4)cc3)[C@@H]2C1	-1	102*	·	-7	113*	89	16	11
C[C@@H](O)C#Cc1ccc([C@H]2[C@H]3CN(C(=O)c4ccncc4)CCCCN3[C@H]2CO)cc1	0	?	·	-5	?	-7	7	13
C[C@H]1CN([C@@H](C)CO)C(=O)c2cccc(NC(=O)Nc3ccc(C(F)(F)F)cc3)c2O[C@H]1CN(C)Cc1ccc(Cl)c(Cl)c1	-2	?	·	-32	98*	105*	13	103*
CCOC(=O)c1c(NC(=O)C23CCC(C)(C(=O)O2)C3(C)C)sc2c1CCCC2 (centres undefined)	·	·	0	·	·	·	·	·
COc1ccc(N(C(C)C(=O)Nc2ccccc2Cl)S(C)(=O)=O)cc1 (centres undefined)	·	·	-1	·	·	·	·	·
COc1ccc(NC(=O)c2ccc(OCC(=O)Nc3cccc(C)c3C)cc2)cc1Cl	·	·	0	·	·	·	·	·
CC(C)C#Cc1ccc([C@@H]2[C@@H](C#N)N(C(=O)C3CCC3)[C@@H]2CO)cc1	0	90	·	-14	·	·	·	·
N#Cc1cccc(-c2ccc([C@H]3[C@@H](CO)N4CCCCN(C(=O)Nc5ccc(F)cc5)C[C@@H]34)cc2)c1	0	123*	·	3	109*	79	2	8
CC(O)c1cc(-c2ccc(Cl)cc2Cl)no1 (centres undefined)	·	·	0	·	·	·	·	·
C[C@H](CO)N1C[C@H](C)[C@@H](CN(C)Cc2ccc(Cl)c(Cl)c2)OCCCC[C@H](C)Oc2ccc(NC(=O)Nc3cccc4ccccc34)cc2C1=O	-1	122*	·	-4	111*	106*	24	16
CNC[C@H]1Oc2cc(C#CCC3CCCC3)ccc2S(=O)(=O)N([C@H](C)CO)C[C@H]1C	-3	?	0	-69	98*	79	?	106*
COc1ccc(NC(=O)C2=C(C)NC(=O)NC2c2cc(OC)ccc2OC)c(OC)c1 (centres undefined)	·	·	0	·	·	·	·	·
CC(C)CC#Cc1ccc2c(c1)O[C@@H](CN(C)CC1CCCC1)[C@H](C)CN([C@@H](C)CO)S2(=O)=O	1	·	·	-70	·	·	·	·
C[C@@H]1CN([C@H](C)CO)S(=O)(=O)c2ccc(/C=C/c3ccccc3)cc2O[C@H]1CN(C)C(=O)Nc1cccc(F)c1	-2	123*	0	-61	96*	99*	73*	102*
N#C[C@@H]1[C@@H](c2ccc(C#Cc3cccc(F)c3)cc2)[C@H](CO)N1C(=O)C1CCC1	-1	99*	·	-36	104*	105*	14	-3
CN(C)CC(=O)N1[C@@H]2c3ccc(-c4ccc(F)cc4)c(=O)n3C[C@@H]2[C@@H](CO)[C@@H]1C(=O)NC1CCCC1	-1	101*	·	-11	32	4	-6	-2
